Reference: ChEMBL document CHEMBL4689842, “EUbOPEN Chemogenomics Library wave 1” (2021)

System: HEK-293T
Assay: Multiplex assay against HEK293T;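 as to Population Tubulin-Different-Phenotype (%): share of the cells with healthy nuclei that show this phenotype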
Format: toxicity, cell-based
Conditions: human
Summary of the method: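 Tubulin, mitochondrial-mass and membrane-permeability phenotypes are per cents of healthy-nucleus cells. Cells were gated by CellPathfinder machine learning into Hoechst high-intensity objects or normal cells, normal cells into healthy, pyknosed or fragmented nuclei, and pyknosed cells into mitotic or apoptotic. Before that, live cells stained at seeding with Hoechst33342, BioTracker Green Microtubule Cytoskeleton Dye, MitoTracker Red and Annexin V Alexa Fluor 680 were imaged on a CQ1 microscope at 37°C and 5% CO2 after compound addition.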

[1] = 12 h, 1 µM, compound concentration 1 uM, replicate 1
[2] = 12 h, 1 µM, compound concentration 1 uM, replicate 2
[3] = 12 h, 10 µM, compound concentration 10 uM, replicate 1
[4] = 12 h, 10 µM, compound concentration 10 uM, replicate 2
[5] = 24 h, 1 µM, compound concentration 1 uM, replicate 1
[6] = 24 h, 1 µM, compound concentration 1 uM, replicate 2
[7] = 24 h, 10 µM, compound concentration 10 uM, replicate 1
[8] = 24 h, 10 µM, compound concentration 10 uM, replicate 2
[9] = 48 h, 1 µM, compound concentration 1 uM, replicate 1
[10] = 48 h, 1 µM, compound concentration 1 uM, replicate 2
[11] = 48 h, 10 µM, compound concentration 10 uM, replicate 1
[12] = 48 h, 10 µM, compound concentration 10 uM, replicate 2

## CC(C)(O)CNc1ncc(-c2ccnc(Nc3ccnc(Cl)c3)n2)c(CC2CC2)n1
[1]
  Population Apoptotic (%): 59%
  Population Fragmented Nuclei (%): 14%
  Population Healthy Nuclei (%): 25%
  Population Hoechst High Intensity Objects (%): 16%
  Population Membrane Permeable-Phenotype (%): 4%
  Population Mitochondria Different-Phenotype (%): 90%
  Population Mitotic Cells (%): 40%
  Population Normal (%): 83%
  Population Pyknosed Nuclei (%): 59%
  Population Tubulin-Different-Phenotype (%): 75%
  Total Cell Count: 287
[2]
  Population Apoptotic (%): 17%
  Population Fragmented Nuclei (%): 9%
  Population Healthy Nuclei (%): 23%
  Population Hoechst High Intensity Objects (%): 8%
  Population Membrane Permeable-Phenotype (%): 13%
  Population Mitochondria Different-Phenotype (%): 13%
  Population Mitotic Cells (%): 82%
  Population Normal (%): 91%
  Population Pyknosed Nuclei (%): 67%
  Population Tubulin-Different-Phenotype (%): 31%
  Total Cell Count: 133
[3]
  Population Apoptotic (%): 72%
  Population Fragmented Nuclei (%): 11%
  Population Healthy Nuclei (%): 5%
  Population Hoechst High Intensity Objects (%): 23%
  Population Membrane Permeable-Phenotype (%): 13%
  Population Mitochondria Different-Phenotype (%): 93%
  Population Mitotic Cells (%): 27%
  Population Normal (%): 76%
  Population Pyknosed Nuclei (%): 83%
  Population Tubulin-Different-Phenotype (%): 86%
  Total Cell Count: 381
[4]
  Population Apoptotic (%): 52%
  Population Fragmented Nuclei (%): 4%
  Population Healthy Nuclei (%): 3%
  Population Hoechst High Intensity Objects (%): 14%
  Population Membrane Permeable-Phenotype (%): 28%
  Population Mitochondria Different-Phenotype (%): 85%
  Population Mitotic Cells (%): 47%
  Population Normal (%): 85%
  Population Pyknosed Nuclei (%): 91%
  Population Tubulin-Different-Phenotype (%): 42%
  Total Cell Count: 213
[5]
  Population Apoptotic (%): 49%
  Population Fragmented Nuclei (%): 12%
  Population Healthy Nuclei (%): 28%
  Population Hoechst High Intensity Objects (%): 15%
  Population Membrane Permeable-Phenotype (%): 1%
  Population Mitochondria Different-Phenotype (%): 82%
  Population Mitotic Cells (%): 50%
  Population Normal (%): 84%
  Population Pyknosed Nuclei (%): 58%
  Population Tubulin-Different-Phenotype (%): 89%
  Total Cell Count: 319
[6]
  Population Apoptotic (%): 27%
  Population Fragmented Nuclei (%): 9%
  Population Healthy Nuclei (%): 34%
  Population Hoechst High Intensity Objects (%): 5%
  Population Membrane Permeable-Phenotype (%): 6%
  Population Mitochondria Different-Phenotype (%): 27%
  Population Mitotic Cells (%): 72%
  Population Normal (%): 94%
  Population Pyknosed Nuclei (%): 56%
  Population Tubulin-Different-Phenotype (%): 68%
  Total Cell Count: 145
[7]
  Population Apoptotic (%): 73%
  Population Fragmented Nuclei (%): 15%
  Population Healthy Nuclei (%): 3%
  Population Hoechst High Intensity Objects (%): 23%
  Population Membrane Permeable-Phenotype (%): 11%
  Population Mitochondria Different-Phenotype (%): 100%
  Population Mitotic Cells (%): 26%
  Population Normal (%): 76%
  Population Pyknosed Nuclei (%): 81%
  Population Tubulin-Different-Phenotype (%): 100%
  Total Cell Count: 382
[8]
  Population Apoptotic (%): 64%
  Population Fragmented Nuclei (%): 2%
  Population Healthy Nuclei (%): 2%
  Population Hoechst High Intensity Objects (%): 16%
  Population Membrane Permeable-Phenotype (%): 40%
  Population Mitochondria Different-Phenotype (%): 80%
  Population Mitotic Cells (%): 35%
  Population Normal (%): 83%
  Population Pyknosed Nuclei (%): 94%
  Population Tubulin-Different-Phenotype (%): 40%
  Total Cell Count: 208
[9]
  Population Apoptotic (%): 40%
  Population Fragmented Nuclei (%): 22%
  Population Healthy Nuclei (%): 29%
  Population Hoechst High Intensity Objects (%): 17%
  Population Membrane Permeable-Phenotype (%): 3%
  Population Mitochondria Different-Phenotype (%): 62%
  Population Mitotic Cells (%): 59%
  Population Normal (%): 82%
  Population Pyknosed Nuclei (%): 47%
  Population Tubulin-Different-Phenotype (%): 68%
  Total Cell Count: 360
[10]
  Population Apoptotic (%): 25%
  Population Fragmented Nuclei (%): 5%
  Population Healthy Nuclei (%): 68%
  Population Hoechst High Intensity Objects (%): 5%
  Population Membrane Permeable-Phenotype (%): 10%
  Population Mitochondria Different-Phenotype (%): 10%
  Population Mitotic Cells (%): 75%
  Population Normal (%): 94%
  Population Pyknosed Nuclei (%): 26%
  Population Tubulin-Different-Phenotype (%): 57%
  Total Cell Count: 209
[11]
  Population Apoptotic (%): 72%
  Population Fragmented Nuclei (%): 22%
  Population Healthy Nuclei (%): 1%
  Population Hoechst High Intensity Objects (%): 28%
  Population Membrane Permeable-Phenotype (%): 25%
  Population Mitochondria Different-Phenotype (%): 100%
  Population Mitotic Cells (%): 27%
  Population Normal (%): 71%
  Population Pyknosed Nuclei (%): 76%
  Population Tubulin-Different-Phenotype (%): 100%
  Total Cell Count: 373
[12]
  Population Apoptotic (%): 63%
  Population Fragmented Nuclei (%): 6%
  Population Healthy Nuclei (%): 3%
  Population Hoechst High Intensity Objects (%): 16%
  Population Membrane Permeable-Phenotype (%): 0%
  Population Mitochondria Different-Phenotype (%): 71%
  Population Mitotic Cells (%): 36%
  Population Normal (%): 83%
  Population Pyknosed Nuclei (%): 89%
  Population Tubulin-Different-Phenotype (%): 71%
  Total Cell Count: 212
